Experimental data: ChEMBL document CHEMBL5331120, “Stapled β-Hairpin Antimicrobial Peptides with Improved Stability and Activity against Drug-Resistant Gram-Negative Bacteria” (J Med Chem, 2023)
Values after ≈ are worked out from the molar mass of the structure shown. Active and inactive are the calls of the source. No cut-off for these calls is given here.

Key:
Erythrocyte = experiment: Hemolytic activity in human RBC upto 128 uM incubated for 1 hr by absorbance based analysis; assay type: toxicity, cell-based
How it was run: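 Washed human RBCs from healthy volunteers at 4% in PBS. Peptide at 4–128 μM, 37 °C for 1 h. Supernatant after 1000g, 10 min spin read at OD540. 1% Triton X-100 gave full lysis; % hemolysis derived and HC50 estimated.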

Escherichia coli [1] = experiment: Bactericidal activity against Escherichia coli ATCC 25922 assessed as cell killing at 2 times MIC measured after 3 hrs relative to control; assay type: functional
How it was run: (§1)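 Time-kill against E. coli ATCC 25922 at 1× and 2× MIC, counted as CFU/mL over time. Limit of detection 50 CFU/mL; experiments repeated two times.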

Staphylococcus aureus = experiment: Antimicrobial activity against Staphylococcus aureus ATCC 29737 assessed as inhibition of bacterial growth incubated for 18 hrs by broth microdilution method; assay type: functional, organism-based
How it was run: (§2)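 Standard broth microdilution in MHB. Overnight culture (37 °C, 120 rpm) adjusted to OD600 0.07 and diluted 1000× to 3 × 10^5 CFU/mL. Peptides serially diluted in triplicate, 18 h at 37 °C with 120 rpm shaking. Growth read as OD600; MIC is the lowest concentration with no visible growth. Colistin served as control for Gram-negatives, vancomycin for S. aureus.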

Pseudomonas aeruginosa = experiment: Antimicrobial activity against Pseudomonas aeruginosa ATCC 9027 assessed as inhibition of bacterial growth incubated for 18 hrs by broth microdilution method; assay type: functional; how it was run: as §2
Escherichia coli [2] = experiment: Antimicrobial activity against colistin resistant Escherichia coli clinical isolate R1 harboring mcr-1 gene assessed as inhibition of bacterial growth incubated for 18 hrs by broth microdilution method; assay type: functional, organism-based
How it was run: (§3)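 Overnight MHB culture (37 °C, 120 rpm) adjusted to OD600 0.07 (~10^8 CFU/mL), then diluted 1000× to 3 × 10^5 CFU/mL. Peptides serially diluted with the bacterial suspension in triplicate, shaken at 37 °C, 120 rpm for 18 h, then OD600 read. MIC is the lowest concentration with no visible growth. Colistin as positive control.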

Escherichia coli [3] = experiment: Antimicrobial activity against Escherichia coli ATCC 25922 assessed as inhibition of bacterial growth compound pretreated for 1 hr with trypsin and measured after 18 hrs by broth microdilution method; assay type: functional, organism-based
How it was run: (§4)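 Peptide incubated with trypsin at a 1:2000 trypsin/peptide molar ratio (e.g., 1 mM peptide with 0.5 μM trypsin), 37 °C, 1 h. Reaction stopped at 80 °C for 10 min, then serially diluted against E. coli in MHB broth microdilution. Inoculum 3 × 10^5 CFU/mL, 37 °C, 120 rpm, 18 h, read by OD600, triplicates. Fold change in MIC taken versus untreated control.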

Cell membrane [4] = experiment: Induction of inner membrane permeabilization in Escherichia coli ATCC 25922 assessed as SYTOX green uptake at 1 times MIC incubated for 1 hr by fluorescence based microplate reader analysis relative to control
How it was run: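 Exponential-phase cells washed twice in PBS pH 7, resuspended to OD600 0.4; equal volume SYTOX green (4 μM) added, 5 min. Peptide added (4, 8, 16 μM), 1 h at 37 °C with shaking. Fluorescence ex 488/em 523 nm; % uptake computed from untreated (F0) and positive-control peptide BTT1 (Fmax) signals. Three repeats.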

Cell membrane [5] = experiment: Induction of outer membrane permeabilization in Escherichia coli ATCC 25922 assessed as NPN uptake at 1 times MIC incubated for 1 hr by fluorescence based microplate reader analysis relative to control
How it was run: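 Exponential-phase cells washed twice in PBS pH 7, resuspended to OD600 0.4; equal volume 40 μM NPN added, then equal volume peptide (4, 8, 16 μM). Incubated 1 h at 37 °C with shaking. Fluorescence ex 355/em 405 nm; % uptake relative to no-compound (F0) and colistin 100 μM control (Fmax). Three repeats.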

Escherichia coli [6] = experiment: Antimicrobial activity against colistin/carbapenem resistant Escherichia coli clinical isolate R2 harboring mcr-1 and NDM-1 gene assessed as inhibition of bacterial growth incubated for 18 hrs by broth microdilution method; assay type: functional, organism-based; how it was run: as §3
Escherichia coli [7] = experiment: Antimicrobial activity against Escherichia coli ATCC 25922 assessed as inhibition of bacterial growth incubated for 18 hrs in presence of 10% fetal bovine serum by broth microdilution method; assay type: functional, organism-based
How it was run: (§5)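 E. coli broth microdilution in MHB containing 10% fetal bovine serum. Inoculum 3 × 10^5 CFU/mL, diluted from an OD600 0.07 suspension. Incubated 18 h at 37 °C with 120 rpm shaking, OD600 read, triplicates. Fold change in MIC calculated against control MIC.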

Escherichia coli [8] = experiment: Antimicrobial activity against Escherichia coli ATCC 25922 assessed as inhibition of bacterial growth incubated for 18 hrs by broth microdilution method; assay type: functional; how it was run: as §2
Escherichia coli [9] = experiment: Bactericidal activity against Escherichia coli ATCC 25922 assessed as cell killing at 1 times MIC measured after 6 hrs relative to control; assay type: functional; how it was run: as §1
Escherichia coli [10] = experiment: Induction of membrane morphological changes in Escherichia coli ATCC 25922 at 16 uM measured after 1 hr by TEM analysis; assay type: functional, organism-based
Trypsin = Trypsin (Homo sapiens, UniProt P07477+P07478+P35030); experiment: Stability of compound assessed as trypsin (unknown origin) mediated compound degradation by measuring parent compound remaining measured after 1.5 hrs by RP-HPLC analysis; assay type: ADME, protein assay; details: trypsin, read-out: Stability
How it was run: (§6)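 Peptide with trypsin at a 1:2000 trypsin/peptide molar ratio, 37 °C, sampled at 15, 30, 60 and 90 min. Reaction stopped with an equal volume of 50% acetonitrile/1% TFA. Analysed on C18 RP-HPLC with UV at 220 nm; intact peptide given as % of AUC.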

Escherichia coli [11] = experiment: Induction of membrane morphological changes in Escherichia coli ATCC 25922 at 16 uM measured after 3 to 6 hrs by TEM analysis; assay type: functional, organism-based; details: time 3-6 hrs
Escherichia coli [12] = experiment: Antimicrobial activity against colistin/carbapenem resistant Escherichia coli clinical isolate R2 harboring mcr-1 and NDM-1 gene assessed as fold increase in MIC incubated for 18 hrs by broth microdilution method relative to control; assay type: functional
Escherichia coli [13] = experiment: Antimicrobial activity against Escherichia coli ATCC 25922 assessed as fold increase in MIC incubated for 18 hrs in presence of 10% fetal bovine serum by broth microdilution method relative to control; assay type: functional; how it was run: as §5
[14] = Stability of compound assessed as trypsin (unknown origin) mediated compound degradation by measuring parent compound remaining measured after 1 hr by RP-HPLC analysis; assay type: ADME, protein assay; details: human, read-out: Stability; how it was run: as §6
Escherichia coli [15] = experiment: Antimicrobial activity against colistin resistant Escherichia coli clinical isolate R1 harboring mcr-1 gene assessed as fold increase in MIC incubated for 18 hrs by broth microdilution method relative to control; assay type: functional
Escherichia coli [16] = experiment: Antimicrobial activity against Escherichia coli ATCC 25922 assessed as fold increase in MIC compound pretreated for 1 hr with trypsin and measured after 18 hrs by broth microdilution method relative to control; assay type: functional; details: trypsin pretreatment 1 hr; MIC measured after 18 hrs; how it was run: as §4
Escherichia coli [17] = experiment: Antimicrobial activity against colistin/carbapenem resistant Escherichia coli clinical isolate R3 harboring NDM-7 and OXA-181 gene assessed as fold increase in MIC incubated for 18 hrs by broth microdilution method relative to control; assay type: functional
Escherichia coli [18] = experiment: Antimicrobial activity against Escherichia coli ATCC 25922 assessed as fold increase in MIC incubated for 18 hrs in presence of NaCl by broth microdilution method relative to control; assay type: functional
How it was run: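 MHB broth microdilution against E. coli with 150 mM NaCl added to the medium. Inoculum 3 × 10^5 CFU/mL, 37 °C, 120 rpm, 18 h, OD600 read, triplicates. MIC fold change taken relative to control.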

For `CC(C)C[C@@H]1NC(=O)[C@H](CCCCN)NC(=O)CNC(=O)C2CCCN2C(=O)[C@H](CCCCN)NC(=O)[C@H](CC(C)C)NC(=O)[C@H](CCCCN)NC(=O)[C@H](CC(C)C)NC(=O)[C@H](CCCCN)NC(=O)[C@@H](N)CC/C=C/CC[C@@H](C(=O)O)NC(=O)[C@H](CCCCN)NC(=O)[C@H](CC(C)C)NC(=O)[C@H](CCCCN)NC1=O` (single isomer, unassigned), the Activity (Erythrocyte) was “Non-Toxic”, the Activity (Escherichia coli [1]) was 100% and the Activity (Staphylococcus aureus) was “inactive”. For the same compound, the MIC (Pseudomonas aeruginosa) was 8 µM (≈ 12.7 µg/mL), the Activity (Escherichia coli [2]) was “Active” and the Activity (Escherichia coli [3]) was “Active”. The Activity (Cell membrane [4]) was 80%, the Activity (Cell membrane [5]) was 70% and the Activity (Escherichia coli [6]) was “Active”. The Activity (Escherichia coli [7]) was “Active”, the MIC (Escherichia coli [8]) was 8 µM (≈ 12.7 µg/mL) and the Activity (Escherichia coli [9]) was 100%. The Activity (Escherichia coli [10]) was “inactive”, the remaining at 1.5 h (Trypsin) was over 40% and the Activity (Escherichia coli [11]) was “Active”.
In the case of H-LKLKLKPGKLKLKL-OH, the Activity (Staphylococcus aureus) is reported as “inactive”, the “fold change (FC)” value (Escherichia coli [12]) is reported as “>=8” and the “fold change (FC)” value (Escherichia coli [13]) is reported as 8. The remaining at 1 h [14] was under 10%, the Activity (Cell membrane [4]) was 80% and the Activity (Cell membrane [5]) was 40%. For the same compound, the “fold change (FC)” value (Escherichia coli [15]) was “>=8”, the “fold change (FC)” value (Escherichia coli [16]) was 8 and the “fold change (FC)” value (Escherichia coli [17]) was “>=8”. The “fold change (FC)” value (Escherichia coli [18]) was 32.
